Data taken from ChEMBL document CHEMBL1275350, “First in class, potent, and orally bioavailable NADPH oxidase isoform 4 (Nox4) inhibitors for the treatment of idiopathic pulmonary fibrosis” (J Med Chem, 2010).

How the values were obtained:
[1] = target: Phosphatidylinositol 4,5-bisphosphate 3-kinase catalytic subunit delta isoform (Homo sapiens) (UniProt O00329); test: Inhibition of PI3Kdelta at 10; conditions: concentration not given here
[2] = target: Polyunsaturated fatty acid lipoxygenase ALOX15 (Homo sapiens) (UniProt P16050); test: Inhibition of 15-lipoxygenase at 10 uM
Chain of Polyunsaturated fatty acid lipoxygenase ALOX15 (Homo sapiens) (P16050 whole entry): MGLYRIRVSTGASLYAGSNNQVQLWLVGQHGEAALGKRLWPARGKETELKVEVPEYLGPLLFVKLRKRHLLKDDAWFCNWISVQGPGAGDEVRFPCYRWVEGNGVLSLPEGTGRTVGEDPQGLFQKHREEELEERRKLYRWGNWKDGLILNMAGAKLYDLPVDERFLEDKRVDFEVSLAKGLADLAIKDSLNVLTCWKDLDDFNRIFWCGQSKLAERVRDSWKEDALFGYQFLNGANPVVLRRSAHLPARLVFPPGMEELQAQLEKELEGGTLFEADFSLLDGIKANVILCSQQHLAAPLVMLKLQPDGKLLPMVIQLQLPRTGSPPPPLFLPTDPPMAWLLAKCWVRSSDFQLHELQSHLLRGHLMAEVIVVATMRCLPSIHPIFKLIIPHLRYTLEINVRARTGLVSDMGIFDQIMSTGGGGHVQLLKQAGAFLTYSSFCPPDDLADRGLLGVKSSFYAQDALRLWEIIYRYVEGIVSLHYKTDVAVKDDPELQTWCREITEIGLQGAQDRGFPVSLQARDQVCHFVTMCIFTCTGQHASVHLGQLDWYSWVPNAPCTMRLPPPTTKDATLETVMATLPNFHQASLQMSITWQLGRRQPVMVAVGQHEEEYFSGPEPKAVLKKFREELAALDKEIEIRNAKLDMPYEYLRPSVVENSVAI

[3] = target: Cytochrome P450 2C19 (Homo sapiens, UniProt P33261); test: Inhibition of human CYP2C19; type: ADME
In short: (§1)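 Recombinant human CYP isoforms with isoform-specific probe substrates and NADPH. Compound at 0.1–25 μM, final DMSO 0.3%. Metabolites measured by mass spectrometry, except CYP1A2, which used a fluorescent metabolite. IC50 derived from the decrease in metabolite formation compared with vehicle control.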

[4] = Cmax in Sprague-Dawley rat at 5 mg/kg, iv; type: ADME, organism-based; set-up: dose 5 mg/kg, route intravenous; conditions: in vivo
In short: (§2)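 Parallel design with six male rats: three given 5 mg/kg iv in EDPW (10% EtOH, 10% DMA, 30% PG, 50% water), three given 10 mg/kg orally in aqueous 0.5% CMC with 0.25% Tween 20. Carotid cannula blood sampled up to 24 h. Plasma levels by LC/MS/MS (LLOQ 1.00 ng/mL). Noncompartmental analysis.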

[5] = target: Xanthine dehydrogenase/oxidase (Homo sapiens, UniProt P47989); test: Inhibition of xanthine oxidase by in vitro enzymatic assay in presence of xanthine
Chain of Xanthine dehydrogenase/oxidase (P47989 whole entry): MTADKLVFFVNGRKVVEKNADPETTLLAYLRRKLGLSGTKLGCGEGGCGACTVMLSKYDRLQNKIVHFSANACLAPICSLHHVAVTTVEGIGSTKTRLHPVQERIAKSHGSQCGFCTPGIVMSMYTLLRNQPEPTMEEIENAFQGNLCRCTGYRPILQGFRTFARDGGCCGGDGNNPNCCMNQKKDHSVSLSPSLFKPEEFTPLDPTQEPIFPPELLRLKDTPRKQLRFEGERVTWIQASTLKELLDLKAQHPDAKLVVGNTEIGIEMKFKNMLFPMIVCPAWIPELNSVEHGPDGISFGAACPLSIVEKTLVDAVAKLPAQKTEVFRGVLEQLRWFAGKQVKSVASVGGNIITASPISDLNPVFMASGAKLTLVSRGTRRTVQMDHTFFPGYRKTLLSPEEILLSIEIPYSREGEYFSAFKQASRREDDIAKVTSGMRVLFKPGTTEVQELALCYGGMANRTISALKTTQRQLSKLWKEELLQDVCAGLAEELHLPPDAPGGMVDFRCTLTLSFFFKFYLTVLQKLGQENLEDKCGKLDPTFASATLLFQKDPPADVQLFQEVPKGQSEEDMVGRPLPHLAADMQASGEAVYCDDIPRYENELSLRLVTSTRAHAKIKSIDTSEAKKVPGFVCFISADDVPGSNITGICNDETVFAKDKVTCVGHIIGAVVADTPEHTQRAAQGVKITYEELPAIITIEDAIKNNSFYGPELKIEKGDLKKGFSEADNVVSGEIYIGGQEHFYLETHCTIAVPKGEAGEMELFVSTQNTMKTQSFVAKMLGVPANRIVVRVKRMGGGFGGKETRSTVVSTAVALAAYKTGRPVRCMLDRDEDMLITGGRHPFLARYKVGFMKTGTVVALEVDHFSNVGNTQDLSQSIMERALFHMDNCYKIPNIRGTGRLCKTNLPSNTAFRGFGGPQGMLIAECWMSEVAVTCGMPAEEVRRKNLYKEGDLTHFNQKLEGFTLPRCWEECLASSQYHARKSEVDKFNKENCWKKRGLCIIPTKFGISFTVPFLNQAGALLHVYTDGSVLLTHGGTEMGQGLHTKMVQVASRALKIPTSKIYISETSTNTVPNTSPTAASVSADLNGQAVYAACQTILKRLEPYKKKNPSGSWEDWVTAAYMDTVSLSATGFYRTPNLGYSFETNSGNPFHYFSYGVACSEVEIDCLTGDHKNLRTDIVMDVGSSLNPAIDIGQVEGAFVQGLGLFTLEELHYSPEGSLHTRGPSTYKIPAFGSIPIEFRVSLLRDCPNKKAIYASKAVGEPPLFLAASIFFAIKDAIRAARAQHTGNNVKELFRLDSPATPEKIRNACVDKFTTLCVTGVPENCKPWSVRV
In short: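 Cell-free Amplex Red read-out: xanthine oxidase incubated in PBS with Amplex Red, HRP and cofactors; ROS production started by adding xanthine. Compound at rising concentrations from 1 nM to 100 μM, 20 min at 37 °C, then read on a plate reader. Background taken without enzyme or without agonist. Ki by Cheng-Prusoff, mean of at least three experiments run in triplicate.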

[6] = Inhibition of sodium channel at 10 uM
[7] = target: Myeloperoxidase (Homo sapiens) (UniProt P05164); test: Inhibition of human myeloperoxidase at 10 uM
[8] = Inhibition of chloride channel at 10 uM
[9] = target: Cytochrome P450 2C9 (Homo sapiens, UniProt P11712); test: Inhibition of human CYP2C9; type: ADME; in short: as §1
[10] = target: Dual specificity mitogen-activated protein kinase kinase 1 (Homo sapiens) (UniProt Q02750); test: Inhibition of human MEK1 at 10 uM
Chain of Dual specificity mitogen-activated protein kinase kinase 1 (Homo sapiens) (Q02750 whole entry): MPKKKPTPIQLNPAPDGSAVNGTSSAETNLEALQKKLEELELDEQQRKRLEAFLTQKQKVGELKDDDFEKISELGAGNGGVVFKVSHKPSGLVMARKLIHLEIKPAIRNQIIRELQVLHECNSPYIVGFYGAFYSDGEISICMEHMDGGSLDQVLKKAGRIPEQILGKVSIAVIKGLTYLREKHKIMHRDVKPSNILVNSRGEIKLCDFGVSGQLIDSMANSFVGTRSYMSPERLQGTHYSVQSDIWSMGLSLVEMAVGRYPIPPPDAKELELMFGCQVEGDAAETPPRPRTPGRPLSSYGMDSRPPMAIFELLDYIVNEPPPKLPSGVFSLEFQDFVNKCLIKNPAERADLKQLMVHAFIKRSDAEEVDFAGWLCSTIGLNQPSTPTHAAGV

[11] = Intrinsic clearance in Sprague-Dawley rat liver microsomes assessed per mg of protein at 0.5 uM; type: ADME, Microsome
In short: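 Phase I stability assay in pooled liver microsomes (human: male and female; rat: male Sprague-Dawley). Microsomes at 0.5 mg/mL final in 0.1 M phosphate pH 7.4. Compound 0.5 μM final, 0.25% DMSO. Preincubated at 37 °C, reaction started with 1 mM NADPH. Sampled at 0, 5, 15, 30 and 45 min, with a 45 min minus-NADPH control. Methanol quench with internal standard, LC/MS-MS, intrinsic clearance calculated.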

[12] = Cmax in Sprague-Dawley rat at 10 mg/kg, po; type: ADME, organism-based; set-up: dose 10 mg/kg, route oral; conditions: in vivo; in short: as §2
[13] = AUC (infinity) in Sprague-Dawley rat at 10 mg/kg, po; type: ADME, organism-based; set-up: time infinity, dose 10 mg/kg, route oral; conditions: plasma; in short: as §2
[14] = species: Rattus norvegicus; test: Inhibition of rat AMPK at 10 uM
[15] = target: Protein kinase C delta type (Homo sapiens) (UniProt Q05655); test: Inhibition of human PKCdelta at 10 uM
Chain of Protein kinase C delta type (Homo sapiens) (Q05655 whole entry, looked up): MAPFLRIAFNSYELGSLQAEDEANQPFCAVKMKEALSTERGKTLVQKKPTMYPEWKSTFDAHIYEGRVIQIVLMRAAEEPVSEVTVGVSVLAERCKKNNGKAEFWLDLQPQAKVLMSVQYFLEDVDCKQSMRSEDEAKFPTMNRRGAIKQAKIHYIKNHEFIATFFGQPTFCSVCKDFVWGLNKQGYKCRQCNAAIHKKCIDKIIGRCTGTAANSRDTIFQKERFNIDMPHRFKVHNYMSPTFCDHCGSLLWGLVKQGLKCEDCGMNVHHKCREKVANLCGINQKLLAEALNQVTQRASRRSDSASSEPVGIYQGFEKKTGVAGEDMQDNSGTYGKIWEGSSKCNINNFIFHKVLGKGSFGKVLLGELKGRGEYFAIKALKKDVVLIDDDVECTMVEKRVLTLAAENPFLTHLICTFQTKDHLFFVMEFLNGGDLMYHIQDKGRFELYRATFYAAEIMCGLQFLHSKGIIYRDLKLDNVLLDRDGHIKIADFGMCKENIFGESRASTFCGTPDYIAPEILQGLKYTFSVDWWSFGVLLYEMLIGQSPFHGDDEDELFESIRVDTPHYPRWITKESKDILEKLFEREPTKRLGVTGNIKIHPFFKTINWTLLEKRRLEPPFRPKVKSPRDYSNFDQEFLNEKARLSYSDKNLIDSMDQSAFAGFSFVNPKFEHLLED

[16] = target: MAP kinase p38 (Homo sapiens) (UniProt O15264+Q15759+Q16539+P53778); test: Inhibition of human p38 MAP kinase at 10 uM; type: protein assay
[17] = target: Protein kinase C alpha type (Homo sapiens) (UniProt P17252); test: Inhibition of human PKCalpha at 10 uM
[18] = target: Phosphatidylinositol 4,5-bisphosphate 3-kinase catalytic subunit alpha isoform (Homo sapiens) (UniProt P42336); test: Inhibition of PI3Kalpha at 10; conditions: concentration not given here
[19] = target: Protein kinase C beta type (Homo sapiens) (UniProt P05771); test: Inhibition of human PKCbeta at 10 uM
Chain of Protein kinase C beta type (Homo sapiens) (P05771 2-671 limits assumed): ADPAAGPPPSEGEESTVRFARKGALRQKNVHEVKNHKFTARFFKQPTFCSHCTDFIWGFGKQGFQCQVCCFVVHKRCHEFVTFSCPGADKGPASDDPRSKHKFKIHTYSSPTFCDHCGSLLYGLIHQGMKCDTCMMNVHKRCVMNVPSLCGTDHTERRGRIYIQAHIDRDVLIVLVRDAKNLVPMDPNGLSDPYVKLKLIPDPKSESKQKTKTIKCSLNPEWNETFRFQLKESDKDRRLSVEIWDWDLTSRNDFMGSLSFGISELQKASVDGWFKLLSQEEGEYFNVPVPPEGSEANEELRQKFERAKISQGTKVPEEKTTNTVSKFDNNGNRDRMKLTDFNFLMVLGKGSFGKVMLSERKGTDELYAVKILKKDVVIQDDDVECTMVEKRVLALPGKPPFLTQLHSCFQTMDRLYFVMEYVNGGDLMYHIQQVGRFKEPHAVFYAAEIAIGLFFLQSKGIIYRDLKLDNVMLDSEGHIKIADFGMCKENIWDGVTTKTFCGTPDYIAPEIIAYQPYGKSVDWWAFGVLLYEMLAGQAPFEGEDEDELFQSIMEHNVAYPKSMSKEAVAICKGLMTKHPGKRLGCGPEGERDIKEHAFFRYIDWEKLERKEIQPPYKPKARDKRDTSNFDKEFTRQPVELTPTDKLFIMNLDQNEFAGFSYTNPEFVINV

[20] = Half life in Sprague-Dawley rat at 5 mg/kg, iv; type: ADME, organism-based; set-up: dose 5 mg/kg, route intravenous; conditions: in vivo; in short: as §2
[21] = target: Endothelin-1 receptor (Homo sapiens) (UniProt P25101); test: Inhibition of human ET-A receptor at 10 uM
Chain of Endothelin-1 receptor (Homo sapiens) (P25101 whole entry): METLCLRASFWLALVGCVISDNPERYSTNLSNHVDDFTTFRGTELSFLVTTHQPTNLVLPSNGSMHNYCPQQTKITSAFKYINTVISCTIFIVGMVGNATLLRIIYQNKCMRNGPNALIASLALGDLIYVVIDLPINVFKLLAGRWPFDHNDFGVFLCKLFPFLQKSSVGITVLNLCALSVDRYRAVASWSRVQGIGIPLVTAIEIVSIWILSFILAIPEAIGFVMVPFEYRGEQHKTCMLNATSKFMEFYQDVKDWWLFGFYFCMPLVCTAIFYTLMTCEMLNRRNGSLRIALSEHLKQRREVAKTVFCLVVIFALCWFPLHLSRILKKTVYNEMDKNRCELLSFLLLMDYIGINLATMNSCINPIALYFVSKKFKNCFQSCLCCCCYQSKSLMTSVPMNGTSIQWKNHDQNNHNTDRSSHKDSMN

[22] = Volume of distribution at steady state in Sprague-Dawley rat at 5 mg/kg, iv; type: ADME, organism-based; set-up: dose 5 mg/kg, route intravenous; conditions: in vivo, read-out: Vdss
In short: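 Parallel design in male rats, three per group. Group 1: 5 mg/kg iv in EDPW (10% EtOH, 10% DMA, 30% PG, 50% water). Group 2: 10 mg/kg oral in aqueous 0.5% CMC with 0.25% Tween 20. Carotid cannula blood drawn up to 24 h. Plasma measured by LC/MS/MS (LLOQ 1.00 ng/mL), noncompartmental analysis.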

[23] = target: MAO-B (Homo sapiens, UniProt P27338); test: Inhibition of MAO-B at 10 uM
Chain of MAO-B (P27338 whole entry): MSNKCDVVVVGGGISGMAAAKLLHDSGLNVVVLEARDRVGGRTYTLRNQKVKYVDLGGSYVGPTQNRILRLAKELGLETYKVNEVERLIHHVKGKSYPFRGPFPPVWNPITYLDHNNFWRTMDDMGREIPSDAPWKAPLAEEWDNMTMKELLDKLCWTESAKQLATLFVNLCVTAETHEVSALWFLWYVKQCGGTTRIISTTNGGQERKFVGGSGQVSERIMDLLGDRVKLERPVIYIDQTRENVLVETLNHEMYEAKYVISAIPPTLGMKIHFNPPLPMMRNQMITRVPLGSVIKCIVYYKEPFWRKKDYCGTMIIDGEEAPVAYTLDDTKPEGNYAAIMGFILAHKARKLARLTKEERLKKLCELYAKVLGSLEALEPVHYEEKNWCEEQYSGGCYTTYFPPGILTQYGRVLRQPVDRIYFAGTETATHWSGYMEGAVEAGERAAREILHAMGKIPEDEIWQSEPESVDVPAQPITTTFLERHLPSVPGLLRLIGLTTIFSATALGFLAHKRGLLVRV

[24] = AUC (infinity) in Sprague-Dawley rat at 5 mg/kg, iv; type: ADME, organism-based; set-up: time infinity, dose 5 mg/kg, route intravenous; conditions: plasma; in short: as §2
[25] = Permeability across human Caco-2 cell membrane at 10 uM after 2 hrs; type: ADME, cell-based
In short: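 Caco-2 monolayers grown 20 days in DMEM, used when TEER >800 Ω·cm2. Dosed at 10 μM final in HBSS pH 6.5 with 1% DMSO, apical-to-basolateral and basolateral-to-apical. Incubated 2 h at 37 °C, both compartments sampled, LC-MS/MS with five-point calibration. Papp = (dQ/dt)/(C0A).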

## Cc1c2c(=O)n(-c3ccccc3Cl)[nH]c2cc(=O)n1Cc1ccccn1
[1]
  inhibition: 0%
[2]
  inhibition: 0%
[3]
  IC50: > 25 µM
[4]
  Cmax: 12100 ng/mL
[5]
  Ki: > 30 µM
[6]
  inhibition: 4%
[7]
  inhibition: 0%
[8]
  inhibition: 0%
[9]
  IC50: > 25 µM
[10]
  inhibition: 0%
[11]
  microsomal CLint at 0.5 µM: 70.2 µL/min/mg
[12]
  Cmax: 3150 ng/mL
[13]
  AUC(0-inf): 10900 ng·h/mL
[14]
  inhibition: 0%
[15]
  inhibition: 0%
[16]
  inhibition: 10%
[17]
  inhibition: 0%
[18]
  inhibition: 0%
[19]
  inhibition: 0%
[20]
  half-life: 3.63 h
[21]
  inhibition: 0%
[22]
  Vd: 1.08 L/kg
[23]
  inhibition at 10 µM: 0%
[24]
  AUC(0-inf): 11000 ng·h/mL
[25]
  Papp at 2 h, 10 µM: 21.4 ×10⁻⁶ cm/s
